Source: article PMC4681656 (Organic & biomolecular chemistry, 2016)
“Also recorded” adds a separate entry of the source.

Assays:
[1] = molecular target: vimentin rod domain (residues 99-411) (Homo sapiens, UniProt P08670); assay: Vimentin-arylquin binding assay by intrinsic arylquin fluorescence; conditions: fluorescence titration
[2] = molecular target: hERG potassium channel (Homo sapiens, UniProt Q12809); assay: [3H]-dofetilide binding assay with hERG-HEK293 cell membranes
[3] = test system: Par-4 secretion from mouse fibroblasts; assay type: cell-based; conditions: for fold induction at 0.5 µM: Mus musculus, Fibroblast, 24 h, read-out: Ratio of Par-4 Secretion by Arylquin Relative to Vehicle
Summary of the method: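 Cells exposed to test compound for 24 h. Conditioned medium and lysates were analysed by quantitative Western blot for Par-4 and Col1A1, with Col1A1 used to normalise secreted Par-4. Experiments were run in triplicate; data are mean ± standard deviation of at least three experiments, with Student t test.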

hERG potassium channel, sequence (Q12809 whole entry): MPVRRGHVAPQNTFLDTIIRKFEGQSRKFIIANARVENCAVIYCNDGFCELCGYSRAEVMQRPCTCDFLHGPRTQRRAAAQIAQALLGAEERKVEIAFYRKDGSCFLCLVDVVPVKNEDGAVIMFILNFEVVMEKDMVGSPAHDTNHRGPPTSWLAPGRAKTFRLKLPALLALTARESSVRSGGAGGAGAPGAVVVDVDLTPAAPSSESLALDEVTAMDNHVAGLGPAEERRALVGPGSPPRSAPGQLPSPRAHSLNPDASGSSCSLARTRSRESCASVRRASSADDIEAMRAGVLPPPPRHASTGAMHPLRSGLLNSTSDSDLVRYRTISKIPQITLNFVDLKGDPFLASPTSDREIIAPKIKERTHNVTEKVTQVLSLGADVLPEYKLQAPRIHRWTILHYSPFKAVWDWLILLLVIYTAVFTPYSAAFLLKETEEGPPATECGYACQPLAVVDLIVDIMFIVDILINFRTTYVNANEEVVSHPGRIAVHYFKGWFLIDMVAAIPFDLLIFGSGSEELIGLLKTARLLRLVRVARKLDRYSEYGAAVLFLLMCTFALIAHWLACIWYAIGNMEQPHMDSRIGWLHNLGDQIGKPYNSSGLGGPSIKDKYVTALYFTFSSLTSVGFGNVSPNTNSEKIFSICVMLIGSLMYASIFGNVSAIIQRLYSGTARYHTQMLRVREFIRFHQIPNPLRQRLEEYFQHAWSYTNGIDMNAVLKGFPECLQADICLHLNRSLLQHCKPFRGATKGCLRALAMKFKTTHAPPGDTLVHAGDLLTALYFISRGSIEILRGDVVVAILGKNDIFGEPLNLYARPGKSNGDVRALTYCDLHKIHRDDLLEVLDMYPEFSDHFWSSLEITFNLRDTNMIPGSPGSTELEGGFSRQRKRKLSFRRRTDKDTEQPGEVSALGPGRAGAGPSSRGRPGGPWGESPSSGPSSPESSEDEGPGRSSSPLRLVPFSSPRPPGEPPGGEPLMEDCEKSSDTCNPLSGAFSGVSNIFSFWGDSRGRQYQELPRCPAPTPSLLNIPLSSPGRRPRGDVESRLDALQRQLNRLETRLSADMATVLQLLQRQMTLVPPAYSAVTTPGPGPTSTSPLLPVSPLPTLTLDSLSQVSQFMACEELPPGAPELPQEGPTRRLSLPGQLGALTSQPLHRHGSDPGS
vimentin rod domain (residues 99-411), sequence (P08670 99-411): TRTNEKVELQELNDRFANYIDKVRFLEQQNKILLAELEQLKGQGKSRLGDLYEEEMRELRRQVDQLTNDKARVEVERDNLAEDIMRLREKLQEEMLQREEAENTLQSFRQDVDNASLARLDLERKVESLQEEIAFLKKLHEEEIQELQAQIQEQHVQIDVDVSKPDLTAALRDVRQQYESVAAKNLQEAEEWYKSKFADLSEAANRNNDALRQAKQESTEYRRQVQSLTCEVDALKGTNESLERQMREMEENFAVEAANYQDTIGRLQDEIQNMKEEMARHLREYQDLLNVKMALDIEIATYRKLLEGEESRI

CN(C)c1ccc2cc(-c3ccccc3F)c(N)nc2c1 [1a, 3-(2-Fluorophenyl)-N^7,N^7-dimethylquinoline-2,7-diamine]
Stoichiometry at saturation [1]: 3-4 molecules per monomer of the rod domain

CN(C)c1ccc2cc(-c3cccc(F)c3)c(N)nc2c1 [1d, 3-(3-Fluorophenyl)-N^7,N^7-dimethylquinoline-2,7-diamine]
IC50 [2]: 1.59 ± 0.39 µM

CN(C)c1ccc2cc(-c3ccc(F)cc3)c(N)nc2c1 [1f, 3-(4-Fluorophenyl)-N^7,N^7-dimethylquinoline-2,7-diamine]
IC50 [2]: 30.2 ± 10.3 µM

CN(C)c1ccc2cc(-c3c(F)cccc3Cl)c(N)nc2c1 [1n, 3-(2-Chloro-6-fluorophenyl)-N^7,N^7-dimethylquinoline-2,7-diamine]
fold induction at 0.5 µM [3]: 2.4

CN(C)c1ccc2cc(-c3c(Cl)cccc3Cl)c(N)nc2c1 [1o, 3-(2,6-Dichlorophenyl)-N^7,N^7-dimethylquinoline-2,7-diamine]
fold induction at 0.5 µM [3]: 2.4

COc1ccccc1-c1cc2ccc(N(C)C)cc2nc1N [1r, 3-(2-Methoxyphenyl)-N^7,N^7-dimethylquinoline-2,7-diamine]
fold induction at 0.5 µM [3]: 1.7

CN(C)c1ccc2cc(-c3ccccc3F)c(=O)[nH]c2c1 [compound 2, 7-(N,N-Dimethylamino)-3-(2-fluorophenyl)quinolin-2(1H)-one]
fold induction at 0.5 µM [3]: 1.1
IC50 [2]: > 100 µM

CN(C)c1ccc2cc3c(nc(N)c4ccccc43)nc2c1 [compound 5, N^9,N^9-Dimethyldibenzo[b,f][1,8]naphthyridine-5,9-diamine]
Par-4 secretion activity (in words) [3]: inactive

CN(C)c1ccc2cc3c(nc2c1)[nH]c(=O)c1ccccc13 [compound 6, 9-(N,N-Dimethylamino)dibenzo[b,f][1,8]naphthyridin-5(6H)-one]
Par-4 secretion activity (in words) [3]: inactive

CN(C)c1ccc2cc(-c3ccccc3F)c(=S)[nH]c2c1 [compound 7, 7-(N,N-Dimethylamino)-3-(2-fluorophenyl)quinoline-2(1H)-thione]
fold induction at 0.5 µM [3]: 1.7
IC50 [2]: > 100 µM

CN(C)c1ccc2cc(-c3ccccc3F)c(N3CCOCC3)nc2c1 [compound 10, 3-(2-Fluorophenyl)-N,N-dimethyl-2-morpholinoquinolin-7-amine]
fold induction at 0.5 µM [3]: 1.8
IC50 [2]: 23.3 ± 3.05 µM

CN1CCN(c2nc3cc(N(C)C)ccc3cc2-c2ccccc2F)CC1 [compound 11, 3-(2-Fluorophenyl)-N,N-dimethyl-2-(4-methylpiperazin-1-yl)quinolin-7-amine]
Par-4 secretion activity (in words) [3]: high levels of Par-4 secretion

Nc1nc2ccccc2cc1-c1ccccc1F [compound 12, 3-(2-Fluorophenyl)quinolin-2-amine]
Par-4 secretion activity (in words) [3]: high levels of Par-4 secretion
fold induction at 0.5 µM [3]: 2.8
IC50 [2]: 14.6 ± 5.82 µM

Nc1nc2cccc(F)c2cc1-c1ccccc1F [compound 13, 5-Fluoro-3-(2-fluorophenyl)quinolin-2-amine]
Par-4 secretion activity (in words) [3]: equipotent to 1a

Nc1nc2ccc(Cl)cc2cc1-c1ccccc1F [compound 16, 6-Chloro-3-(2-fluorophenyl)quinolin-2-amine]
Par-4 secretion activity (in words) [3]: equipotent to 1a

Nc1nc2cc(Cl)ccc2cc1-c1ccccc1F [compound 17, 7-Chloro-3-(2-fluorophenyl)quinolin-2-amine]
Par-4 secretion activity (in words) [3]: did not induce Par-4 secretion
Binding to vimentin rod domain (in words) ([1]; arylquin at 1 μM): did not bind the vimentin rod domain to a measurable extent; also recorded: fluorescence signal did not change in the titration
